# Calls of active or inactive are those of the source. The rule behind the calls is not given here.
# Key:
# [1] = Binding affinity to DNA (unknown origin) at 100 uM after 2 hrs by UV-Vis absorption spectroscopic analysis
# Method in brief: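 DNA (100 μg/mL; stock 1.0 mg/mL in 50 mM Tris-HCl pH 7.5, 50 mM NaCl) with ligand fixed at 100 μM; incubated at 37 °C, then diluted six-fold; absorbance scanned 220–350 nm at 25 °C, 1 cm quartz cell; 260 nm band monitored.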
# PANC-1 [2] = experiment: Induction of apoptosis in human PANC1 cells assessed as PARP cleavage at 50 uM after 24 hrs by Western blot analysis; format: functional, cell-based
# Method in brief: (§1)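 Cells (1.5 × 10^6) treated 24 h at 25 or 50 μM; 50 μg protein per lane on 10% SDS-PAGE, nitrocellulose, 2% TBS-BSA block, primary antibody overnight at 4 °C, HRP secondary, ECL detection; β-actin loading control; untreated controls in parallel.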
# T98G [3] = experiment: Induction of apoptosis in human T98G cells assessed as PARP cleavage at 50 uM after 24 hrs by Western blot analysis; format: functional, cell-based
# Method in brief: (§2)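 Cells (1.5 × 10^6) exposed 24 h to compound (25 or 50 μM). 50 μg protein per lane resolved on 10% SDS-PAGE and transferred to nitrocellulose. Membrane blocked in 2% TBS-BSA, then probed with primary antibody overnight at 4 °C and HRP secondary. Detection by ECL, with β-actin as loading control. Untreated control run in parallel.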
# PANC-1 [4] = experiment: Induction of apoptosis in human PANC1 cells assessed as procaspase-9 cleavage at 50 uM after 24 hrs by Western blot analysis; format: functional, cell-based; method in brief: as §2
# PANC-1 [5] = experiment: Induction of apoptosis in human PANC1 cells assessed as procaspase-8 cleavage at 50 uM after 24 hrs by Western blot analysis; format: functional, cell-based; method in brief: as §1
# T98G [6] = experiment: Induction of apoptosis in human T98G cells assessed as procaspase-9 cleavage at 50 uM after 24 hrs by Western blot analysis; format: functional, cell-based; method in brief: as §2
# PANC-1 [7] = experiment: Induction of apoptosis in human PANC1 cells assessed as procaspase-7 cleavage at 50 uM after 24 hrs by Western blot analysis; format: functional, cell-based; method in brief: as §1
# T98G [8] = experiment: Induction of apoptosis in human T98G cells assessed as procaspase-8 cleavage at 50 uM after 24 hrs by Western blot analysis; format: functional, cell-based; method in brief: as §2
# T98G [9] = experiment: Induction of apoptosis in human T98G cells assessed as procaspase-7 cleavage at 50 uM after 24 hrs by Western blot analysis; format: functional, cell-based; method in brief: as §2
# PANC-1 [10] = experiment: Downregulation of total Bid expression in human PANC1 cells at 50 uM after 24 hrs by Western blot analysis; format: functional, cell-based; method in brief: as §1
# PANC-1 [11] = experiment: Downregulation of Bcl-xL expression in human PANC1 cells at 50 uM after 24 hrs by Western blot analysis; format: functional, cell-based; method in brief: as §1
# T98G [12] = experiment: Downregulation of total Bid expression in human T98G cells at 50 uM after 24 hrs by Western blot analysis; format: functional, cell-based; method in brief: as §1
# T98G [13] = experiment: Downregulation of Bcl-xL expression in human T98G cells at 50 uM after 24 hrs by Western blot analysis; format: functional, cell-based; method in brief: as §1
# PANC-1 [14] = experiment: Induction of mitochondrial transmembrane depolarization in human PANC1 cells at 30 uM after 24 hrs by JC1 staining-based flow cytometric analysis (reference value: 2.7%); format: functional
# T98G [15] = experiment: Induction of mitochondrial transmembrane depolarization in human T98G cells at 30 uM after 24 hrs by JC1 staining-based flow cytometric analysis (reference value: 10.26%); format: functional
# PANC-1 [16] = experiment: Induction of apoptosis in human PANC1 cells at 30 uM after 24 hrs by dUTP-FITC staining-based TUNEL assay (reference value: 0.17%); format: functional
# T98G [17] = experiment: Induction of apoptosis in human T98G cells at 30 uM after 24 hrs by dUTP-FITC staining-based TUNEL assay (reference value: 1.88%); format: functional
# PANC-1 [18] = experiment: Induction of apoptosis in human PANC1 cells at 30 uM after 24 hrs by 7-AAD-based FACS flow cytometric analysis (reference value: 5.18%); format: functional
# T98G [19] = experiment: Induction of apoptosis in human T98G cells at 30 uM after 24 hrs by 7-AAD-based FACS flow cytometric analysis (reference value: 5.3%); format: functional
# T98G [20] = experiment: Induction of apoptosis in human T98G cells assessed as induction of DNA damage at 20 uM after 24 hrs by comet assay relative to untreated control; format: functional
# Method in brief: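 T98G cells (1 × 10^5) treated 24 h with 0 or 20 μM. About 20000 cells embedded in 0.5% low-melting agarose and lysed overnight at 4 °C at pH 10. Alkaline electrophoresis (pH 13) for 30 min at 300 mA at 4 °C, then ethidium bromide staining. Tail length (nucleus centre to tail tip) from ≥20 comets, reported as mean ± SD.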
# T98G [21] = experiment: Cytotoxicity against human T98G cells assessed as growth inhibition at 50 uM by MTT assay; format: functional, cell-based; settings: TDE = time-dependent effect
# HeLa = experiment: Cytotoxicity against human HeLa cells assessed as growth inhibition after 48 hrs by MTT assay
# SW480 = experiment: Cytotoxicity against human SW480 cells assessed as growth inhibition after 48 hrs by MTT assay; settings: SW480, 48 h
# NCI-H23 = experiment: Cytotoxicity against human NCI-H23 cells assessed as growth inhibition after 48 hrs by MTT assay; settings: NCI-H23, 48 h
# HCT-116 = experiment: Cytotoxicity against human HCT116 cells assessed as growth inhibition after 48 hrs by MTT assay; settings: HCT-116, 48 h
# A549 = experiment: Cytotoxicity against human A549 cells assessed as growth inhibition after 48 hrs by MTT assay; settings: A549, 48 h
# [22] = Cytotoxicity against human Panc 10.05 cells assessed as growth inhibition after 48 hrs by MTT assay; settings: Panc1005, 48 h
# PANC-1 [23] = experiment: Cytotoxicity against human PANC1 cells assessed as growth inhibition after 48 hrs by MTT assay; settings: PANC-1, 48 h
# MIA PaCa-2 = experiment: Cytotoxicity against human MIAPaCa2 cells assessed as growth inhibition after 48 hrs by MTT assay; settings: MIA PaCa-2, 48 h
# ASPC1 = experiment: Cytotoxicity against human AsPC1 cells assessed as growth inhibition after 48 hrs by MTT assay; settings: ASPC1, 48 h
# T98G [24] = experiment: Cytotoxicity against human T98G cells assessed as growth inhibition after 48 hrs by MTT assay
# [25] = Cytotoxicity against human A172 cells assessed as growth inhibition after 48 hrs by MTT assay; settings: A 172, 48 h
# [26] = Cytotoxicity against human U87MG cells assessed as growth inhibition after 48 hrs by MTT assay; settings: U-87 MG
# [27] = Cytotoxicity against human LN229 cells assessed as growth inhibition after 48 hrs by MTT assay; settings: LN-229, 48 h
# [28] = Cytotoxicity against human U373MG cells assessed as growth inhibition after 48 hrs by MTT assay; settings: U373 MG
# K562 = experiment: Cytotoxicity against human K562 cells assessed as growth inhibition after 48 hrs by MTT assay; settings: K562, 48 h
# REH = experiment: Cytotoxicity against human REH cells assessed as growth inhibition after 48 hrs by MTT assay
# MOLT-4 = experiment: Cytotoxicity against human MOLT4 cells assessed as growth inhibition after 48 hrs by MTT assay; settings: MOLT-4, 48 h
# [29] = Cytotoxicity against human CEMC-7 cells assessed as growth inhibition after 48 hrs by MTT assay; settings: CEMC-7, 48 h
# MOLT-3 = experiment: Cytotoxicity against human MOLT3 cells assessed as growth inhibition after 48 hrs by MTT assay; settings: MOLT-3, 48 h
smiles,measurement,setting,value
CC(C)=CCC[C@]1(C)C=Cc2c(c(C)cc3c2[nH]c2ccccc23)O1,Activity,[1],Active
same,Activity,PANC-1 [2],Active
same,Activity,T98G [3],Active
same,Activity,PANC-1 [4],Active
same,Activity,PANC-1 [5],Active
same,Activity,T98G [6],Active
same,Activity,PANC-1 [7],Active
same,Activity,T98G [8],Active
same,Activity,T98G [9],Active
same,Activity,PANC-1 [10],Active
same,Activity,PANC-1 [11],Active
same,Activity,T98G [12],Active
same,Activity,T98G [13],Active
same,Activity,PANC-1 [14],15.3%
same,Activity,T98G [15],16.72%
same,Activity,PANC-1 [16],1.13%
same,Activity,T98G [17],9.58%
same,Activity,PANC-1 [18],17.06%
same,Activity,T98G [19],10.13%
same,Activity,T98G [20],inactive
same,growth inhibition (GI),T98G [21],tde
same,IC50,HeLa,25 µM
same,IC50,SW480,25 µM
same,IC50,NCI-H23,25 µM
same,IC50,HCT-116,25 µM
same,IC50,A549,25 µM
same,IC50,[22],25 µM
same,IC50,PANC-1 [23],25 µM
same,IC50,MIA PaCa-2,25 µM
same,IC50,ASPC1,25 µM
same,IC50,T98G [24],25 µM
same,IC50,[25],25 µM
same,IC50,[26],25 µM
same,IC50,[27],25 µM
same,IC50,[28],25 µM
same,IC50,K562,25 µM
same,IC50,REH,25 µM
same,IC50,MOLT-4,25 µM
same,IC50,[29],25 µM
same,IC50,MOLT-3,25 µM
